From ChEMBL document CHEMBL1146768, “Orally active factor Xa inhibitors: 4,5,6,7-tetrahydrothiazolo[5,4-c]pyridine derivatives” (Bioorg Med Chem Lett, 2004)

How the values were obtained:
[1] = tested on: Rattus norvegicus; assay: Ex vivo anti-coagulant activity at 1 hr after oral administration of 30 mg/kg to rats perorally; format: functional
[2] = target: Prothrombin (Homo sapiens, UniProt P00734); assay: In vitro inhibitory activity against human thrombin
[3] = tested on: Rattus norvegicus; assay: Ex vivo anti-fXa activity at 1 hr after oral administration of 30 mg/kg to rats perorally; format: functional
How it was run: (§1)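 Male Wistar rats, fasted overnight, dosed by stomach tube with compound in 0.5% (w/v) methylcellulose; controls got vehicle alone. Blood drawn into trisodium citrate under halothane anaesthesia at set times, and platelet-poor plasma prepared.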

[4] = tested on: Rattus norvegicus; assay: Ex vivo anti-fXa activity at 6 hr after oral administration of 30 mg/kg to rats perorally; format: functional; how it was run: as §1
[5] = species on record: Homo sapiens; assay: Anti-coagulant activity in human plasma were evaluated with the plasma clotting time doubling concentration; format: functional, cell-free
[6] = tested on: Rattus norvegicus; assay: Ex vivo anti-fXa activity at 3 hr after oral administration of 30 mg/kg to rats perorally; format: functional; how it was run: as §1
[7] = tested on: Rattus norvegicus; assay: Ex vivo anti-coagulant activity at 6 hr after oral administration of 30 mg/kg to rats perorally; format: functional
[8] = tested on: Rattus norvegicus; assay: Ex vivo anti-coagulant activity at 3 hr after oral administration of 30 mg/kg to rats perorally; format: functional
[9] = target: Coagulation factor X (Homo sapiens, UniProt P00742); assay: In vitro inhibitory activity against human Coagulation factor X
Chain of Coagulation factor X (P00742 41-179 limits assumed): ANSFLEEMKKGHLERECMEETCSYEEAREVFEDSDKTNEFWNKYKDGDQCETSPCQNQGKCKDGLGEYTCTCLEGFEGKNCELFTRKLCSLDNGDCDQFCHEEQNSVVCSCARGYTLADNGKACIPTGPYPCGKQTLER
Chain of Coagulation factor X (P00742 235-488 limits assumed): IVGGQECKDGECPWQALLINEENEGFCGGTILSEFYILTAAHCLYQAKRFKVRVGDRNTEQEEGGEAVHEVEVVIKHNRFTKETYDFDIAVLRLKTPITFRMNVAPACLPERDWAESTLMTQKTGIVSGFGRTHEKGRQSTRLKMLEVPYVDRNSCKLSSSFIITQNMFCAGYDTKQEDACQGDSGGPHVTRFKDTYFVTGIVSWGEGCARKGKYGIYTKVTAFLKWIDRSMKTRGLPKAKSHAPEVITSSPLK

Row | IC50 [2] | IC50 [9] | SMILES | Prolongation effect [1] | Anti-fXa activity [3] | Anti-fXa activity [4] | Concentration [5] | Anti-fXa activity [6] | Prolongation effect [7] | Prolongation effect [8]
1 | 1350 nM | 27 nM | CNC(=O)C1CN(S(=O)(=O)c2ccc3cc(Cl)ccc3c2)CCN1C(=O)c1nc2c(s1)CN(C)CC2 (stereo not given) | 1.35 | 89.5% | 23.5% | 3 µM | 73.7% | 1.04 | 1.14
2 | 2900 nM | 60 nM | O=C(c1nc2c(s1)CNCC2)N1CCN(S(=O)(=O)c2ccc3cc(Cl)ccc3c2)CC1 |  |  |  | 11.2 µM |  |  | 
3 | 6000 nM | 130 nM | CN1CCc2nc(C(=O)N3CCN(S(=O)(=O)c4ccc5cc(Cl)ccc5c4)CC3C(=O)N(C)C)sc2C1 (stereo not given) |  |  |  | 7 µM |  |  | 
4 | 1300 nM | 640 nM | CN1CCc2nc(C(=O)N3CCN(S(=O)(=O)c4ccc5cc(Cl)ccc5c4)CC3C(=O)NCc3ccccc3)sc2C1 (stereo not given) |  |  |  |  |  |  | 
5 | 1000 nM | 25 nM | CN1CCc2nc(C(=O)N3CCN(S(=O)(=O)c4ccc5cc(Cl)ccc5c4)CC3C(=O)NCC(=O)N3CCOCC3)sc2C1 (stereo not given) |  |  |  | 2.1 µM |  |  | 
6 | 820 nM | 45 nM | CC(C)NC(=O)C1CN(S(=O)(=O)c2ccc3cc(Cl)ccc3c2)CCN1C(=O)c1nc2c(s1)CN(C)CC2 (stereo not given) |  |  |  | 8.8 µM |  |  | 
7 | 560 nM | 22 nM | CN1CCc2nc(C(=O)N3CCN(S(=O)(=O)c4ccc5cc(Cl)ccc5c4)CC3)sc2C1 |  |  |  | 6 µM |  |  | 
8 | 3200 nM | 7.8 nM | C[N+]1(C)CCc2nc(C(=O)N3CCN(S(=O)(=O)c4ccc5cc(Cl)ccc5c4)CC3)sc2C1 |  |  |  | 0.8 µM |  |  | 
9 | 880 nM | 23 nM | CN1CCc2nc(C(=O)N3CCN(S(=O)(=O)c4ccc5cc(Cl)ccc5c4)CC3C(=O)NCC(N)=O)sc2C1 (stereo not given) |  |  |  | 3.8 µM |  |  | 
10 | 1000 nM |  | CN1CCc2nc(C(=O)N3CCN(S(=O)(=O)c4ccc5cc(Cl)ccc5c4)CC3C(N)=O)sc2C1 (stereo not given) | 1.13 | 67.4% | 24.7% | 4.4 µM | 55.8% | 1.05 | 1.09
